Data reported in ChEMBL document CHEMBL4177557, “Anti-inflammatory Flavan-3-ol-dihydroretrochalcones from Daemonorops draco” (J Nat Prod, 2017).

Legend:
Neutrophil [1] = assay: Inhibition of fMLP/CB-induced elastase release in human neutrophils; type: functional, cell-based
Summary of the method: (§1)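 Isolated human neutrophils stimulated with fMLP plus cytochalasin B. Superoxide measured as SOD-inhibitable ferricytochrome c reduction. Azurophilic degranulation measured as elastase release. IC50, the concentration giving 50% inhibition, calculated by computer; mean ± SEM, n = 3–5; Student's t test.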

Neutrophil [2] = assay: Inhibition of fMLP/CB-induced superoxide anion production in human neutrophils assessed as SOD-based ferricytochrome c reduction assay; type: functional, cell-based; summary of the method: as §1

COC1=C(CCC(=O)c2ccccc2)C(=O)[C@@H]2C(=O)[C@H]1[C@H]1c3c(cc(O)c(C)c3OC)O[C@]2(c2ccccc2)[C@@H]1O
IC50 (Neutrophil [1]): > 10 µM
IC50 (Neutrophil [2]): > 10 µM

COC1=CC(=O)C(C)=C2O[C@]3(c4ccccc4)Oc4cc(O)c(C)c(OC)c4[C@@H]([C@H]3O)[C@]12CCC(=O)c1ccccc1
IC50 (Neutrophil [1]): 4.5 µM
IC50 (Neutrophil [2]): 3.1 µM

COC1=CC(=O)[C@]2(C)C(=O)[C@@]1(CCC(=O)c1ccccc1)[C@H]1c3c(cc(O)c(C)c3OC)O[C@]2(c2ccccc2)[C@@H]1O
IC50 (Neutrophil [1]): > 10 µM
IC50 (Neutrophil [2]): > 10 µM

O=c1cc(N2CCOCC2)oc2c(-c3ccccc3)cccc12 [LY-294002]
IC50 (Neutrophil [1]): 1.5 µM
IC50 (Neutrophil [2]): 0.4 µM
